As a reminder, the IC50 is the midpoint of a concentration-inhibition curve. Usually EC50 stands for the midpoint of the concentration-response curve. Broadly, the bioavailability is the share of a dose that reaches the circulation, judged against a reference dose that is usually intravenous. Broadly, the AUC is concentration integrated over time. Read a low AUC as low exposure. One may read the half-life as how long it takes for the measured level to halve. A low value points to fast loss. By Vd is commonly meant a proportionality between amount in the body and measured concentration, not a real space. A high value points to wide distribution into tissue.

The source of these data is ChEMBL document CHEMBL1154335, “2-(3-Thienyl)-5,6-dihydroxypyrimidine-4-carboxylic acids as inhibitors of HCV NS5B RdRp” (Bioorg Med Chem Lett, 2009).

“And” between values parts separate entries of the source, which are not always exact repeats. Identical values can stand only once.

Series [1] has as its system Hepatitis C virus. Kind of series: Inhibition of HCV1b Cdelta55 NS5B polymerase. Type of series: functional, organism-based, Hepatitis C virus subtype 1b.
Series [2] deals with Hepatitis C virus. Briefly: Antiviral activity against Hepatitis C virus subtype 2a infected in human HuH7 cells by replicon assay. Type of series: functional, organism-based, Hepacivirus hominis, genotype 2a, Huh-7. The method in brief: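 Full-length HCV genotype 2a infectivity assay; EC50 determined.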
Series [3] has as its system Hepatitis C virus. Kind of series: Antiviral activity against Hepatitis C virus subtype 1b infected in human HuH7 cells by replicon assay. Conditions: genotype 1b, Huh-7. Type of series: functional, organism-based, Hepacivirus hominis.
Series [4] deals with Hepatitis C virus. Kind of series: Inhibition of wild type HCV con1 Cdelta55 NS5B polymerase. Type of series: functional, Hepacivirus hominis. The settings on record: isolate Con1. The method in brief: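 Recombinant NS5B truncated by 55 C-terminal residues (ΔC55), genotype 1b HCV; IC50 determined from enzyme inhibition.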
Series [5] in a line: Bioavailability in intramuscular dosed rat. Type of series: ADME, organism-based. Conditions: in vivo, im. Put shortly:
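Rat, intramuscular administration; plasma exposure measured to derive bioavailability.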

For series [6], the system named is Hepatitis C virus. Kind of series: Inhibition of HCV con1 Cdelta55 NS5B polymerase G152E mutant. Type of series: functional, Hepacivirus hominis. Conditions: isolate Con1. The method in brief:
(§1)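 IC50 determined on isolated recombinant NS5B polymerase carrying a single P156S or G152E substitution. These substitutions were identified in replicon colonies selected with […]. Wild-type enzyme was run alongside as the reference.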

In series [7] the test system is Hepatitis C virus. Kind of series: Inhibition of HCV2a Cdelta21 NS5B polymerase. Type of series: functional, Hepatitis C virus subtype 2a.
A short description of series [8]: AUC in rat plasma at 3 mg/kg, po. Type of series: ADME, organism-based. Further details: dose 3 mg/kg, route oral. The method in brief: (§2)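 Rat, oral dose of 3 mg/kg; plasma exposure (AUC) measured and oral bioavailability derived.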
Series [9] in a line: Half life in rat plasma at 3 mg/kg, iv. Type of series: ADME, organism-based. Further details: dose 3 mg/kg, route intravenous. The method in brief: (§3)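 Rat, single intravenous dose of 3 mg/kg; plasma sampled for half-life, volume of distribution and turnover (clearance).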
Series [10] relates to Hepatitis C virus. Kind of series: Inhibition of HCV1b Cdelta21 NS5B polymerase. Type of series: functional, Hepatitis C virus subtype 1b.
Series [11] is described as follows: Inhibition of HCV3a Cdelta21 NS5B polymerase. Further details: species or system Hepatitis C virus subtype 3a.
Series [12] can be described thus: Oral bioavailability in rat at 3 mg/kg. Conditions: in vivo. Type of series: ADME, organism-based. The method in brief:
as §2

Series [13] can be described thus: Volume of distribution in rat at 3 mg/kg, iv. Type of series: ADME, organism-based. The arrangement: dose 3 mg/kg, route intravenous. Conditions: in vivo. The method in brief:
as §3

A short description of series [14]: Metabolic stability in rat assessed as compound turnover at 3 mg/kg, iv. Type of series: ADME, organism-based. The arrangement: dose 3 mg/kg, route intravenous. Conditions: in vivo, read-out: Stability. The method in brief: as §3
Series [15] in a line: Protein binding in rat serum. The settings on record: read-out: PB. Type of series: ADME, cell-free. The method in brief: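 Binding to rat serum proteins measured.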
Series [16] can be described thus: Inhibition of HCV2b Cdelta21 NS5B polymerase. The arrangement: species or system Hepatitis C virus subtype 2b.
Series [17] deals with Hepatitis C virus. Briefly: Inhibition of HCV con1 Cdelta55 NS5B polymerase P156S mutant. Type of series: functional, Hepacivirus hominis. The settings on record: isolate Con1. The method in brief: as §1
Where [18] appears, read: Hepatitis C virus, genotype 2a, Huh-7.

For `CS(=O)(=O)NC(=O)Nc1cscc1-c1nc(O)c(O)c(C(=O)O)n1`, the midpoint of inhibition in series [1], the IC50, lay at 426 nM.

Take `O=C(Nc1cscc1-c1nc(O)c(O)c(C(=O)O)n1)NS(=O)(=O)c1ccccc1Cl`: the IC50 in series [1] was 78 nM. Further, the EC50 in series [2] (setting [18]) amounted to 6600 nM; in series [3] it was 2600 nM.

Take `O=C(O)c1nc(-c2ccsc2)nc(O)c1O`: in series [1], the IC50 was found to be 6150 nM.

In series [1], `O=C(Nc1cscc1-c1nc(O)c(O)c(C(=O)O)n1)NS(=O)(=O)c1cccc(Br)c1` showed an IC50 of 38 nM. In addition, in series [3], the EC50 was found to be 37000 nM.

As to `O=C(Nc1cscc1-c1nc(O)c(O)c(C(=O)O)n1)NS(=O)(=O)c1cccc2ccccc12`, the IC50 in [1] amounted to 36 nM; in series [4], 40 nM; in series [6], 300 nM; in series [7] it was 2.1 nM; in series [10] it was 5.6 nM; in [11], 3.9 nM. Further, half-maximal inhibition in series [16] (IC50) required 5.8 nM. Further, the bioavailability in series [5] was 89%; in series [12] it was 2%. In addition, the EC50 in series [2] (huh-7) was 3700 nM and 9600 nM; in [3] it was 3600 nM. Also, the AUC in [8] turned out to be 3.3 µM·h. In series [9], the half-life is 15 h. The molecule further yielded a Vd in [13] of 0.1 L/kg. Besides, in series [14], the clearance worked out at 0.2 mL/min/kg. For the same molecule, in series [15], the fraction unbound was less than 0.01.

Regarding `CC(C)(C)OC(=O)Nc1cscc1-c1nc(O)c(O)c(C(=O)O)n1`, in [1], the IC50 was found to be 8280 nM. This counts as single-digit micromolar.

`O=C(O)c1nc(-c2ccccc2)nc(O)c1O`: in [1], 30000 nM corresponded to half-maximal inhibition (IC50).

`Cc1ccccc1S(=O)(=O)NC(=O)Nc1cscc1-c1nc(O)c(O)c(C(=O)O)n1` returned an IC50 in series [1] of 47 nM. For the same molecule, it took 16000 nM to reach a half-maximal effect in [3] (EC50).

Take `O=C(NCc1ccccc1)Nc1cscc1-c1nc(O)c(O)c(C(=O)O)n1`: in series [1], the IC50 came to 873 nM. This counts as sub-micromolar.

Consider `O=C(NCc1ccccc1Cl)Nc1ccsc1-c1nc(O)c(O)c(C(=O)O)n1`, for which the values for the IC50 in series [4], in series [6] and in [17] were 180 nM, 800 nM and 170 nM, respectively.

Consider `O=C(Nc1cscc1-c1nc(O)c(O)c(C(=O)O)n1)NS(=O)(=O)c1ccccc1`, for which inhibition in series [1] was half-maximal at 62 nM (IC50). The response in [3] was half-maximal at 32000 nM (EC50).

With `O=C(Nc1cscc1-c1nc(O)c(O)c(C(=O)O)n1)NS(=O)(=O)c1cccc(Cl)c1Cl`, inhibition in series [1] was half-maximal at 12 nM (IC50). The EC50 in [2] (setting [18]) turned out to be 4900 nM; in [3], 2400 nM.

`O=C(Cc1ccccc1Cl)Nc1cscc1-c1nc(O)c(O)c(C(=O)O)n1` displayed an IC50 in series [1] of 2610 nM.

On to `O=C(Nc1cscc1-c1nc(O)c(O)c(C(=O)O)n1)OCc1ccccc1`, for which, in series [1], the IC50 turned out to be 326 nM. Compared with the last molecule, the IC50 is about 8-fold lower.

As for `O=C(Nc1cscc1-c1nc(O)c(O)c(C(=O)O)n1)NS(=O)(=O)c1ccc(Cl)cc1`, in series [1], the IC50 turned out to be 85 nM. Also, the EC50 in series [3] turned out to be 26000 nM.

As to `O=C(Nc1cscc1-c1nc(O)c(O)c(C(=O)O)n1)NS(=O)(=O)c1ccccc1Br`, the IC50 was 74 nM in [1], 60 nM in series [4], 400 nM in series [6] and 70 nM in [17]. The molecule further registered an EC50 in [3] of 3400 nM.

As for `Cn1c(-c2cccs2)nc(C(=O)O)c(O)c1=O`, the results for the IC50 in [4], in series [6] and in [17] were 4600 nM, 3200 nM and 5600 nM, respectively.

`O=C(Nc1sccc1-c1nc(O)c(O)c(C(=O)O)n1)OCc1ccccc1` gave an IC50 in [1] of 343 nM.

With `O=C(NCc1ccccc1Cl)Nc1cscc1-c1nc(O)c(O)c(C(=O)O)n1`, the IC50 in [1] came to 258 nM. The IC50 values of the last two molecules are within 1.5-fold of each other.

`O=C(O)c1nc(-c2cccs2)nc(O)c1O` returned an IC50 in [1] of 2600 nM.

`O=C(Nc1cscc1-c1nc(O)c(O)c(C(=O)O)n1)NS(=O)(=O)c1ccc2ccccc2c1` registered an IC50 in series [1] of 48 nM. This molecule also gave an EC50 in series [3] of 32000 nM.
